Assay results reported in ChEMBL document CHEMBL1143590, “Synthesis and monoamine transporter binding properties of 3beta-(3',4'-disubstituted phenyl)tropane-2beta-carboxylic acid methyl esters” (J Med Chem, 2005).
pIC50, pKi: −log10 of the molar value.

Assays:
[1] = Binding affinity towards norepinephrine transporter determined using [3H]nisoxetine as radioligand
Summary of the method: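 Competition binding at the norepinephrine transporter against [³H]nisoxetine, present at 1.0 nM final concentration.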

[2] = Binding affinity towards serotonin transporter determined using [3H]paroxetine as radioligand
Summary of the method: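 Serotonin transporter affinity from competition binding versus [³H]paroxetine at a final concentration of 0.2 nM.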

[3] = Binding affinity of compound towards dopamine transporter determined using [3H]WIN-35 428 as radioligand
Summary of the method: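 Competition binding at the dopamine transporter; displacement of [³H]WIN 35,428 at 0.5 nM final concentration.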

SMILES | pKi [1] | pKi [2] | pIC50 [3]
COC(=O)C1C2CC[C@H](C[C@@H]1c1ccc(Cl)c(C)c1)N2C (stereo partly specified) | 7.44 | 7.98 | 9.09
COC(=O)[C@@H]1C2CC[C@H](C[C@@H]1c1ccccc1)N2C | 6.04 | 5.97 | 7.64
COC(=O)C1C(c2ccc(Br)c(Cl)c2)CC2CCC1N2C (stereo unspecified) | 8.88 | 9.03 | 9.92
COC(=O)C1C(c2ccc(Cl)c(Br)c2)CC2CCC1N2C (stereo unspecified) | 8.14 | 9.11 | 9.38
COC(=O)C1C(c2ccc(Cl)c(I)c2)CC2CCC1N2C (stereo unspecified) | 7.82 | 8.86 | 9.39
COC(=O)C1C(c2ccc(C)c(C)c2)CC2CCC1N2C (stereo unspecified) | 6.97 | 8.01 | 9.37
COC(=O)C1C(c2ccc(I)c(I)c2)CC2CCC1N2C (stereo unspecified) | 7.39 | 8.70 | 9.01
COC(=O)C1C(c2ccc(Br)c(Br)c2)CC2CCC1N2C (stereo unspecified) | 8.55 | 9.15 | 9.57
COC(=O)C1C(c2ccc(Br)c(I)c2)CC2CCC1N2C (stereo unspecified) | 7.98 | 8.94 | 9.68
COC(=O)C1C2CC[C@H](C[C@@H]1c1ccc(I)c(Br)c1)N2C (stereo partly specified) | 8.71 | 9.24 | 9.70
COC(=O)C1C2CC[C@H](C[C@@H]1c1ccc(I)c(Cl)c1)N2C (stereo partly specified) | 8.90 | 8.98 | 9.59
COC(=O)C1C(c2ccc(Cl)c(Cl)c2)CC2CCC1N2C (stereo unspecified) | 7.74 | 8.50 | 9.10
